This passage reports IC50, IC90 and Activity results from ChEMBL document CHEMBL1151952, “Biologically active cannabinoids from high-potency Cannabis sativa” (J Nat Prod, 2009).

One may read the IC50 as the concentration needed to halve the response being measured. Usually IC90 stands for the point of the concentration-response curve where the effect stands at 90%.

For data set [1], the system named is Pichia kudriavzevii. Description: Antifungal activity against Candida krusei ATCC 6258 by alamar blue assay. The class given is functional, organism-based.
Data set [2] deals with Leishmania donovani. Description: Antileishmanial activity against Leishmania donovani. The class given is functional, organism-based. Put shortly:
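Leishmania donovani assay; IC50 and IC90 are the test concentrations that kill 50% and 90% of cells, relative to solvent controls.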

The test system of data set [3] is Mycobacterium intracellulare. Put plainly: Antibacterial activity against Mycobacterium intracellular ATCC 23068 after 68 to 72 hrs by alamar blue assay. The class given is functional, organism-based. (In general: Alamar Blue is a resazurin reagent that responds to reducing activity.)
In data set [4] the test system is Escherichia coli. Put plainly: Antibacterial activity against Escherichia coli ATCC 35218 after 18 to 24 hrs by alamar blue assay. The class given is functional, organism-based.
In data set [5] the test system is Plasmodium falciparum. Description: Antiplasmodial activity against Plasmodium falciparum D6. The class given is functional, organism-based.
The test system of data set [6] is Staphylococcus aureus. Description: Antibacterial activity against methicillin-resistant Staphylococcus aureus ATCC 33591 after 18 to 24 hrs by alamar blue assay. The class given is functional, organism-based.
Data set [7] deals with Staphylococcus aureus. Description: Antibacterial activity against Staphylococcus aureus ATCC 29213 by alamar blue assay. The class given is functional, organism-based.
The test system of data set [8] is Candida albicans. Put plainly: Antifungal activity against Candida albicans ATCC 90028 after 18 to 24 hrs by alamar blue assay. The class given is functional, organism-based.
The subject of data set [9] is Vero. Description: Cytotoxicity against african green monkey Vero cells up to 10 ug/mL by neutral red method. As to conditions: chlorocebus sabaeus; call rule not given here. The class given is cell-based.
Data set [10] concerns Plasmodium falciparum. Put plainly: Antiplasmodial activity against Plasmodium falciparum W2. The class given is functional, organism-based.
The mark [11] stands for this setting: Plasmodium falciparum, D6, read-out: IC50.
Where [12] appears, read: Plasmodium falciparum, W2, read-out: IC50.
The mark [13] stands for this setting: Mycobacterium intracellulare, ATCC 23068, read-out: IC50.
[14] abbreviates: Candida albicans, ATCC 90028, read-out: IC50.
The mark [15] stands for this setting: Staphylococcus aureus, ATCC 29213, read-out: IC50.

`C[C@@H]1[C@H](O)[C@@H](C)/C=C/C=C/C=C/C=C/C=C/C=C/C=C/[C@H](O[C@@H]2O[C@H](C)[C@@H](O)[C@H](N)[C@@H]2O)C[C@@H]2O[C@](O)(C[C@@H](O)C[C@@H](O)[C@H](O)CC[C@@H](O)C[C@@H](O)CC(=O)O[C@H]1C)C[C@H](O)[C@H]2C(=O)O` [AMPHOTERICIN B] had an IC50 in [1] of 0.7 µM.
In the case of `CCCCCc1cc(O)c(C/C=C(\C)CCC=C(C)C)c(OC(C)=O)c1O`, the IC50 in data set [2] is 10.7 µM; in data set [3], “Not Active”; in [4], “Not Active”; in [5] (setting [11]), 7.2 µM; in data set [6], 53.4 µM; in data set [7] it was “Not Active”. Moreover, the half-inhibitory concentration (IC50) result in data set [8] is “Not Active”; in [10] (setting [12]), 6.7 µM. In data set [2], the IC90 was determined as 18.7 µM. Moreover, the Activity entry in data set [9] is listed as “Non-toxic”.
Regarding `CCCCCc1cc(O)c2c(c1)OC(C)(C)c1cc(O)c(C)cc1-2`, the figures for the IC50 in data set [3] (setting [13]), in [4] and in [8] (setting [14]) were 30.6 µM, “Not Active” and 4.6 µM, respectively. Moreover, the Activity entry in [9] is listed as “Non-toxic”.
As to `CCCCCc1cc2c(c(O)c1C(=O)O)-c1cc(C)c(O)cc1C(C)(C)O2` [8-HYDROXYCANNABINOLIC ACID A], the IC50 result in [3] is “Not Active”; in data set [4] (Escherichia coli, ATCC 35218, read-out: IC50) it was 54 µM; in data set [1], 54 µM; in [7] (setting [15]), 3.5 µM; in [8], “Not Active”. Moreover, in data set [9], the Activity entry is “Non-toxic”.
In data set [2], `N=C(N)c1ccc(OCCCCCOc2ccc(C(=N)N)cc2)cc1` [PENTAMIDINE] registered an IC50 of 3.8 µM and an IC90 of 19.1 µM.
As to `CCCCCc1c(C/C=C(\C)CCC=C(C)C)c(O)cc(O)c1OC(C)=O`, the IC50 in [2] is 42.7 µM; in data set [3], “Not Active”; in data set [4], “Not Active”; in data set [1], 53.4 µM; in data set [5], “Not Active”; in [6] it was 6.7 µM. The IC50 is 12.2 µM in data set [7] (setting [15]), “Not Active” in data set [8] and “Not Active” in data set [10]. Also, the IC90 in [2] was found to be 85.4 µM. Moreover, in data set [9], the Activity entry is on record as “Non-toxic”.
Regarding `CCCCCc1cc(O)c2c(c1OC(C)=O)OC(C)(CCC=C(C)C)C=C2` (racemic), the IC50 in data set [2] amounted to 40.3 µM; in [5] (setting [11]), 7.2 µM; in data set [10] (setting [12]), 4 µM. The compound further registered an IC90 in data set [2] of 91.3 µM. The Activity entry in data set [9] is “Non-toxic”.
For `C=C(C)C(O)CCC1(C)C=Cc2c(O)cc(CCCCC)cc2O1` (racemic), it took 96.8 µM to reach the 90% level in data set [2] (IC90). Further, the IC50 result in data set [3] is “Not Active”; in data set [4] it was “Not Active”; in data set [1], 60.5 µM; in data set [5], “Not Active”; in data set [6], 24.4 µM; in [7] (setting [15]), 29.6 µM. Moreover, the IC50 in [8] (setting [14]) is 60.5 µM; in data set [10], “Not Active”. The Activity entry in data set [9] was “Non-toxic”.
With `O=C(O)c1cn(C2CC2)c2cc(N3CCNCC3)c(F)cc2c1=O` [CIPROFLOXACIN], in data set [3] (setting [13]), the IC50 was 1.5 µM.
